pEC50, pIC50: −log10 of the molar value. One block for each molecule: values may come before it.
Assays:
[1] = Inhibition of collagenase (unknown origin) transfected in human HeLa cells by luciferase reporter gene assay; assay type: cell-based
THP-1 [2] = experiment: Immunomodulatory activity in human THP1 cells assessed as reduction in LPS-induced IL-8 production; assay type: functional, cell-based
How it was run: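 Human promyeloid THP-1 cells were stimulated with lipopolysaccharide to induce IL-8 synthesis, and inhibition of IL-8 production by the test compound was measured.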

HeLa = experiment: Inhibition of collagenase (unknown origin) transfected in human HeLa cells by luciferase reporter gene assay relative to control; assay type: cell-based
[3] = Lipophilicity, logP of compound; assay type: physicochemical; settings: octanol/water
THP-1 [4] = experiment: Immunomodulatory activity in human THP1 cells assessed as reduction in LPS-induced IL-8 production relative to control; assay type: functional
[5] = Mutagenicity in Salmonella typhimurium by Ames test; assay type: toxicity; settings: salmonella enterica subsp. enterica serovar typhimurium
PBMC [6] = experiment: Inhibition of LPS-induced TNFalpha release in human PBMC cells; assay type: functional, cell-based
How it was run: (§1)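 Primary human peripheral blood mononuclear cells were stimulated with LPS (IL-12p40, TNFα) or PHA (IFNγ, IL-2, IL-4). Cytokine release was measured with test compound, and clobetasol and dexamethasone were run in parallel as reference glucocorticoids.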

PBMC [7] = experiment: Inhibition of PHA-induced IFNgamma release in human PBMC cells relative to control; assay type: functional
PBMC [8] = experiment: Inhibition of PHA-induced IFNgamma release in human PBMC cells; assay type: functional, cell-based; how it was run: as §1
PBMC [9] = experiment: Inhibition of LPS-induced IL12p40 release in human PBMC cells relative to control; assay type: functional
PBMC [10] = experiment: Inhibition of PHA-induced IL2 release in human PBMC cells; assay type: functional, cell-based; how it was run: as §1
PBMC [11] = experiment: Inhibition of LPS-induced TNFalpha release in human PBMC cells relative to control; assay type: functional
PBMC [12] = experiment: Inhibition of LPS-induced IL12p40 release in human PBMC cells; assay type: functional, cell-based; how it was run: as §1
PBMC [13] = experiment: Inhibition of PHA-induced IL4 release in human PBMC cells relative to control; assay type: functional
PBMC [14] = experiment: Inhibition of PHA-induced IL2 release in human PBMC cells relative to control; assay type: functional
PBMC [15] = experiment: Inhibition of PHA-induced IL4 release in human PBMC cells; assay type: functional, cell-based; how it was run: as §1
[16] = Drug metabolism in dog Hepatocyte assessed as demethylation product M-4 formation; assay type: ADME, cell-based, Canis lupus familiaris; settings: hepatocytes
[17] = Drug metabolism in human Hepatocyte assessed as demethylation product M-1 formation; assay type: ADME, cell-based; settings: hepatocytes
[18] = Clearance in female Wistar rat plasma at 5 mg/kg, iv; assay type: ADME, organism-based
[19] = Drug metabolism in rat Hepatocyte assessed as demethylation product M-2 formation; assay type: ADME, cell-based; settings: hepatocytes
[20] = Drug metabolism in rat Hepatocyte assessed as demethylation product M-3 formation; assay type: ADME, cell-based; settings: hepatocytes
[21] = Volume of distribution at steady state in female Beagle dog blood at 1 mg/kg, iv; assay type: ADME, organism-based, Canis lupus familiaris; settings: whole blood, read-out: Vdss
[22] = Apparent permeability from apical to basolateral side in human Caco2 cells; assay type: ADME, cell-based; settings: Caco-2
How it was run: (§2)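 Caco-2 monolayers. Apparent permeability (Papp) was measured from the apical to the basolateral compartment and also in the reverse direction. Efflux ratio is Papp B→A divided by Papp A→B.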

[23] = Clearance in female Beagle dog plasma at 1 mg/kg, iv; assay type: ADME, organism-based, Canis lupus familiaris
[24] = Volume of distribution at steady state in female Wistar rat blood at 5 mg/kg, iv; assay type: ADME, organism-based; settings: whole blood, read-out: Vdss
[25] = Drug metabolism in rat Hepatocyte assessed as demethylation product M-1 formation; assay type: ADME, cell-based; settings: hepatocytes
[26] = Metabolic stability in rat Hepatocyte assessed as intrinsic clearance; assay type: ADME, cell-based; settings: hepatocytes, read-out: CLH (converted)
[27] = Metabolic stability in human Hepatocyte assessed as intrinsic clearance; assay type: ADME, cell-based; settings: hepatocytes, read-out: CLH (converted)
[28] = Drug metabolism in dog Hepatocyte assessed as demethylation product M-1 formation; assay type: ADME, cell-based, Canis lupus familiaris; settings: hepatocytes
[29] = Drug metabolism in rat Hepatocyte assessed as demethylation product M-4 formation; assay type: ADME, cell-based; settings: hepatocytes
[30] = Efflux ratio of apparent permeability from apical to basolateral side in human Caco2 cells; assay type: ADME, cell-based; settings: Caco-2; how it was run: as §2
[31] = Terminal half life in female Wistar rat blood at 5 mg/kg, iv; assay type: ADME, organism-based; settings: whole blood, read-out: beta t1/2 (converted)
[32] = Clearance in female Wistar rat blood at 5 mg/kg, iv; assay type: ADME, organism-based; settings: whole blood
[33] = Drug metabolism in human Hepatocyte assessed as demethylation product M-4 formation; assay type: ADME, cell-based; settings: hepatocytes
[34] = Terminal half life in female Beagle dog blood at 1 mg/kg, iv; assay type: ADME, organism-based, Canis lupus familiaris; settings: whole blood, read-out: beta t1/2 (converted)
[35] = Drug metabolism in human Hepatocyte assessed as demethylation product M-5 formation; assay type: ADME, cell-based; settings: hepatocytes
[36] = Metabolic stability in dog Hepatocyte assessed as intrinsic clearance; assay type: ADME, cell-based, Canis lupus familiaris; settings: hepatocytes, read-out: CLH (converted)
[37] = Clearance in female Beagle dog blood at 1 mg/kg, iv; assay type: ADME, organism-based, Canis lupus familiaris; settings: whole blood

pEC50 [1]: 8.40
pIC50 (THP-1 [2]): 8.10
logP [3]: 4.4
SMILES: COc1ccc([C@H](Nc2cc(F)cc3[nH]c(=O)ccc23)[C@](O)(CN(C)C)C(F)(F)F)c(Cl)c1F
Emax (HeLa): 62%
Emax (THP-1 [4]): 109%

pEC50 [1]: 8.80
pIC50 (THP-1 [2]): 9.10
logP [3]: 3.8
SMILES: CCOC[C@@](O)([C@@H](Nc1cc(F)cc2[nH]c(=O)ccc12)c1ccc(OC)c(F)c1Cl)C(F)(F)F
Emax (HeLa): 91%
Emax (THP-1 [4]): 99%

pEC50 [1]: 8.20
pIC50 (THP-1 [2]): 8.30
logP [3]: 4.1
SMILES: CCSC[C@@](O)([C@@H](Nc1cccc2nc(C)ccc12)c1ccc(OC)c(F)c1)C(F)(F)F
Emax (HeLa): 77%
Emax (THP-1 [4]): 82%

SMILES: Nc1c(F)ccc2[nH]c(=O)ccc12
Activity [5]: Toxic

pEC50 [1]: 9.40
pIC50 (THP-1 [2]): 10.00
logP [3]: 3.9
SMILES: COc1ccc([C@H](Nc2cc(F)cc3[nH]c(=O)ccc23)[C@](O)(CSC)C(F)(F)F)c(Cl)c1F
Emax (HeLa): 94%
Emax (THP-1 [4]): 100%

pEC50 [1]: 9.60
pIC50 (THP-1 [2]): 9.90
logP [3]: 4.5
SMILES: COc1ccc([C@H](Nc2cccc3nc(C)ccc23)[C@](O)(CSC)C(F)(F)F)c(Cl)c1F
Emax (HeLa): 89%
Emax (THP-1 [4]): 98%

pEC50 [1]: 8.30
pIC50 (THP-1 [2]): 8.30
logP [3]: 4.4
SMILES: CCSC[C@@](O)([C@@H](Nc1cccc2nc(C)ccc12)c1ccc(OC)cc1F)C(F)(F)F
Emax (HeLa): 63%
Emax (THP-1 [4]): 85%

pEC50 [1]: 7.90
pIC50 (THP-1 [2]): 8.60
logP [3]: 4.8
SMILES: CCSC[C@@](O)([C@@H](Nc1cccc2nc(C)ccc12)c1ccc(C)cc1)C(F)(F)F
Emax (HeLa): 66%
Emax (THP-1 [4]): 87%

SMILES: Nc1ccc(F)c2[nH]c(=O)ccc12
Activity [5]: Toxic

pEC50 [1]: 8.00
pIC50 (THP-1 [2]): 8.20
logP [3]: 3.1
SMILES: CC[C@H]1c2c(cc(F)c(F)c2O)[C@H](Nc2cccc3[nH]c(=O)ccc23)[C@@](O)(C(F)(F)F)C1OC (stereo partly drawn)
Emax (HeLa): 29%
Emax (THP-1 [4]): 78%

pEC50 [1]: 9.20
pIC50 (THP-1 [2]): 9.80
logP [3]: 4.9
SMILES: CCSC[C@@](O)([C@@H](Nc1cccc2nc(C)ccc12)c1ccc(OC)c(F)c1Cl)C(F)(F)F
Emax (HeLa): 87%
Emax (THP-1 [4]): 91%

pEC50 [1]: 8.10
pIC50 (THP-1 [2]): 8.60
SMILES: C[C@@H]1C[C@H]2[C@@H]3CCC4=CC(=O)C=C[C@]4(C)[C@@]3(F)[C@@H](O)C[C@]2(C)[C@@]1(O)C(=O)CO [DEXAMETHASONE]
pIC50 (PBMC [6]): 8.19
Efficacy (PBMC [7]): 100%
pIC50 (PBMC [8]): 8.42
Efficacy (PBMC [9]): 100%
Emax (HeLa): 100%
pIC50 (PBMC [10]): 8.34
Efficacy (PBMC [11]): 100%
pIC50 (PBMC [12]): 8.37
Efficacy (PBMC [13]): 100%
Emax (THP-1 [4]): 100%
Efficacy (PBMC [14]): 100%
pIC50 (PBMC [15]): 8.64

Drug metabolism [16]: Metabolite_Notdetected
Drug metabolism [17]: Metabolite_Detected
pEC50 [1]: 9.10
pIC50 (THP-1 [2]): 9.40
clearance [18]: 50 mL/min/kg
Drug metabolism [19]: Metabolite_Detected
Drug metabolism [20]: Metabolite_Detected
Vd [21]: 2.1 L/kg
Papp A→B [22]: 1.9 ×10⁻⁶ cm/s
clearance [23]: 20 mL/min/kg
logP [3]: 3.3
Vd [24]: 7 L/kg
Drug metabolism [25]: Metabolite_Detected
CLint scaled [26]: 12 mL/min/kg
CLint scaled [27]: 15.7 mL/min/kg
Drug metabolism [28]: Metabolite_Detected
Drug metabolism [29]: Metabolite_Detected
efflux ratio [30]: 0.5
half-life [31]: 1.9 h
clearance [32]: 60 mL/min/kg
Drug metabolism [33]: Metabolite_Detected
half-life [34]: 1.3 h
Drug metabolism [35]: Metabolite_Detected
CLint scaled [36]: 21.7 mL/min/kg
clearance [37]: 20 mL/min/kg
SMILES: COC[C@@](O)([C@@H](Nc1cc(F)cc2[nH]c(=O)ccc12)c1ccc(OC)c(F)c1Cl)C(F)(F)F
pIC50 (PBMC [6]): 9.04
Efficacy (PBMC [7]): 96%
pIC50 (PBMC [8]): 9.15
Efficacy (PBMC [9]): 96%
Emax (HeLa): 85%
pIC50 (PBMC [10]): 9.06
Efficacy (PBMC [11]): 98%
pIC50 (PBMC [12]): 9.12
Efficacy (PBMC [13]): 99%
Emax (THP-1 [4]): 95%
Efficacy (PBMC [14]): 95%
pIC50 (PBMC [15]): 9.38
